Source: ChEMBL document CHEMBL2029222, “Synthesis and biological evaluation of a class of 5-benzylidene-2-phenyl-thiazolinones as potent 5-lipoxygenase inhibitors” (Bioorg Med Chem, 2012)

Tests used:
[1] = system: U-937; experiment: Cytotoxicity against human U937 cells assessed as LDH leakage at 30 uM after 48 hrs by microplate reader assay relative to control; format: cell-based; details: u-937, 48 h
[2] = system: U-937; experiment: Cytotoxicity against human U937 cells assessed as cell viability after 48 hrs by WST-1 assay; format: cell-based; details: U-937, 48 h
Method in brief: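 U937 cells (10^4 per well, RPMI with 10% FCS, 37 °C, 5% CO2) treated with increasing compound concentrations for 48 h in 10% FCS; mitochondrial metabolic activity read by WST-1 kit protocol. IC50 for viability loss; at least three experiments, mean ± SE.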

[3] = target: T1, Polyunsaturated fatty acid 5-lipoxygenase (Homo sapiens) (UniProt P09917); experiment: Inhibition of 5-lipoxygenase in cell free S100 freshly isolated human PMNL cells assessed as assessed as residual activity at 10 uM preincubated for 15 mins measured after 10 mins by HPLC analysis relative to control
T1 sequence (whole entry): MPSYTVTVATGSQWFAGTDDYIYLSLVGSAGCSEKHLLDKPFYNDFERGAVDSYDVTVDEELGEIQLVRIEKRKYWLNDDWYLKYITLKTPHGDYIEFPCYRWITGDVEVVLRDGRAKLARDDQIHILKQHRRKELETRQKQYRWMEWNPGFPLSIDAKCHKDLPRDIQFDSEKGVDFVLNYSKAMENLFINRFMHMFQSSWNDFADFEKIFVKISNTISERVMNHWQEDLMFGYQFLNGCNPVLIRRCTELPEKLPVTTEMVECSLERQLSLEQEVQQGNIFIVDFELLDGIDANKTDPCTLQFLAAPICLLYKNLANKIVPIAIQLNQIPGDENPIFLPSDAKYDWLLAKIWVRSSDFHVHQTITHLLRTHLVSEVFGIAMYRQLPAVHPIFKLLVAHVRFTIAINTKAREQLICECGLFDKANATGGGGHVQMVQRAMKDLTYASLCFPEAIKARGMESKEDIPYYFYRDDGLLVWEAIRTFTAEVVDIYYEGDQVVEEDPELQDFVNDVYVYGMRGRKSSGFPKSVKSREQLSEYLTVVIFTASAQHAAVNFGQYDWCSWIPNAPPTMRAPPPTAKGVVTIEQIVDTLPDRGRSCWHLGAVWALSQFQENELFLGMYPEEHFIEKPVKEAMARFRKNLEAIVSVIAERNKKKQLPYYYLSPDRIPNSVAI
Method in brief: (§1)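 Human donor PMNL in PBS with 1 mM EDTA plus protease inhibitors, sonicated, spun 100,000g 70 min at 4 °C. S100 equivalent to 7.5 × 10^6 cells in PBS pH 7.4, 1 mM EDTA, 1 mM ATP; compound or DMSO 15 min at 4 °C, then 20 µM AA plus 2 mM CaCl2, 10 min at 37 °C. Methanol stop; products by HPLC; n≥3, mean ± SE.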

[4] = target: T1, Polyunsaturated fatty acid 5-lipoxygenase (Homo sapiens); experiment: Inhibition of 5-lipoxygenase in human polynuclear leukocytes assessed as residual activity at 1 uM preincubated for 15 mins measured after 10 mins by HPLC analysis relative to control; format: cell-based
Method in brief: (§2)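 Freshly isolated human PMNL (5 × 10^6 per mL PBS pH 7.4, 1 mg/mL glucose, 1 mM CaCl2) preincubated with compounds 15 min at 37 °C, then stimulated with A23187 (2.5 µM) plus AA (20 µM) for 10 min. Methanol stop, PGB1 internal standard; LTB4, all-trans isomers and 5-H(P)ETE per 10^6 cells by HPLC. n≥3, mean ± SE.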

[5] = target: T2, Polyunsaturated fatty acid 5-lipoxygenase (Homo sapiens, UniProt P09917); experiment: Inhibition of 5-lipoxygenase in human polynuclear leukocytes assessed as inhibition of A23187-stimulated 5-LO product formation preincubated for 15 mins measured after 10 mins by HPLC analysis; format: cell-based
T2 sequence (P09917 whole entry): T1 sequence (whole entry)

[6] = target: T1, Polyunsaturated fatty acid 5-lipoxygenase (Homo sapiens); experiment: Inhibition of 5-lipoxygenase in human polynuclear leukocytes assessed as residual activity at 10 uM preincubated for 15 mins measured after 10 mins by HPLC analysis relative to control; format: cell-based; method in brief: as §2
[7] = target: T2, Polyunsaturated fatty acid 5-lipoxygenase; experiment: Inhibition of 5-lipoxygenase in cell free S100 freshly isolated human PMNL cells assessed as inhibition of 5-LO product formation preincubated for 15 mins measured after 10 mins by HPLC analysis
[8] = target: T1, Polyunsaturated fatty acid 5-lipoxygenase (Homo sapiens); experiment: Inhibition of 5-lipoxygenase in cell free S100 freshly isolated human PMNL cells assessed as assessed as residual activity at 1 uM preincubated for 15 mins measured after 10 mins by HPLC analysis relative to control; method in brief: as §1

With `COc1ccc(/C=C2\SC(c3ccc(Cl)cc3)=NC2=O)c2ccccc12` the Activity [1] was 12.2% and the IC50 [2] was greater than 30 µM.
`CCCOc1ccc(/C=C2\SC(c3ccc(Cl)cc3)=NC2=O)cc1` showed an Activity [1] of 48.9% and an IC50 [2] of 21.1 µM.
`COc1ccc(/C=C2\SC(c3ccc(OC)cc3)=NC2=O)cc1` was tested, and the Activity [3] was 38.8% and the Activity [4] was 21.4%.
`COc1ccc(/C=C2\SC(c3cccc(NC(=O)C45CC6CC(CC(C6)C4)C5)c3)=NC2=O)cc1` showed an Activity [1] of 8.4% and an IC50 [2] greater than 30 µM.
Compound `COc1ccc(/C=C2\SC(c3ccc(C)cc3)=NC2=O)cc1` has an Activity [1] of 2.7% and an IC50 [2] greater than 30 µM.
Compound `COc1ccc(/C=C2\SC(c3ccc4ccccc4c3)=NC2=O)cc1` has an Activity [1] of 4.1% and an IC50 [2] greater than 30 µM.
In the case of `COc1ccc(/C(C)=C2\SC(c3ccc(C)cc3)=NC2=O)cc1`, the Activity [1] is reported as 106% and the IC50 [2] is reported as 12.1 µM.
For `COc1ccc(C2=NC(=O)/C(=C/c3cc4ccccc4[nH]3)S2)cc1`, the Activity [3] was 21.4%, the IC50 [5] was 0.67 µM and the Activity [6] was 20.5%. For the same compound, the IC50 [7] was 0.57 µM.
For `CC(=O)N(O)C/C=C/c1cccc(Oc2ccccc2)c1`, the Activity [1] was 0.8%, the Activity [3] was less than 10% and the Activity [6] was less than 10%. The IC50 [2] was greater than 30 µM.
Compound `O=C1N=C(c2ccc(Cl)cc2)S/C1=C\c1ccc(Oc2ccccc2)cc1` has an Activity [1] of 12% and an IC50 [2] greater than 30 µM.
`COc1ccc(/C=C2\SC(c3ccc(N)cc3)=NC2=O)cc1` showed an Activity [8] of 37.2% and an Activity [4] of 72.9%.
In the case of `COc1ccc(C2=NC(=O)/C(=C/c3ccc(C)cc3)S2)cc1`, the Activity [1] is reported as 15.8% and the IC50 [2] is reported as greater than 30 µM.
